Laboratory results from ChEMBL document CHEMBL5058577, “EUbOPEN Chemogenomics Library 2 (Multiplex)” (2022).

System: HEK-293T
Test: Multiplex assay against HEK293T
Format: toxicity, cell-based
Conditions: human
In short: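 Live cells were stained at seeding with Hoechst33342, BioTracker Green Microtubule Cytoskeleton Dye, MitoTracker Red and Annexin V Alexa Fluor 680. Following compound addition, they were imaged on a CQ1 microscope at 37°C and 5% CO2 and gated by CellPathfinder machine learning into Hoechst high-intensity objects or normal cells, with normal cells split into healthy, pyknosed or fragmented nuclei and pyknosed cells into mitotic or apoptotic. Tubulin, mitochondrial-mass and membrane-permeability phenotypes are per cents of healthy-nucleus cells.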

[1] = 12 h, 1 µM, compound concentration 1 uM, replicate 1
[2] = 12 h, 1 µM, compound concentration 1 uM, replicate 2
[3] = 12 h, 10 µM, compound concentration 10 uM, replicate 1
[4] = 12 h, 10 µM, compound concentration 10 uM, replicate 2
[5] = 24 h, 1 µM, compound concentration 1 uM, replicate 1
[6] = 24 h, 1 µM, compound concentration 1 uM, replicate 2
[7] = 24 h, 10 µM, compound concentration 10 uM, replicate 1
[8] = 24 h, 10 µM, compound concentration 10 uM, replicate 2
[9] = 48 h, 1 µM, compound concentration 1 uM, replicate 1
[10] = 48 h, 1 µM, compound concentration 1 uM, replicate 2
[11] = 48 h, 10 µM, compound concentration 10 uM, replicate 1
[12] = 48 h, 10 µM, compound concentration 10 uM, replicate 2

COCCCN1CCC(NC(=O)c2cc(Cl)c(N)c3c2OCC3)CC1 [PRUCALOPRIDE]
Population Apoptotic (%) [1]: 22% | Population Fragmented Nuclei (%) [1]: 10% | Population Healthy Nuclei (%) [1]: 80% | Population Hoechst High Intensity Objects (%) [1]: 8% | Population Membrane Permeable-Phenotype (%) [1]: 0% | Population Mitochondria Different-Phenotype (%) [1]: 36% | Population Mitotic Cells (%) [1]: 77% | Population Normal (%) [1]: 91% | Population Pyknosed Nuclei (%) [1]: 9% | Population Tubulin-Different-Phenotype (%) [1]: 21% | Total Cell Count [1]: 416 | Population Apoptotic (%) [2]: 31% | Population Fragmented Nuclei (%) [2]: 4% | Population Healthy Nuclei (%) [2]: 82% | Population Hoechst High Intensity Objects (%) [2]: 7% | Population Mitochondria Different-Phenotype (%) [2]: 59% | Population Mitotic Cells (%) [2]: 68% | Population Normal (%) [2]: 92% | Population Pyknosed Nuclei (%) [2]: 12% | Population Tubulin-Different-Phenotype (%) [2]: 16% | Total Cell Count [2]: 397 | Population Apoptotic (%) [3]: 37% | Population Fragmented Nuclei (%) [3]: 8% | Population Healthy Nuclei (%) [3]: 74% | Population Hoechst High Intensity Objects (%) [3]: 4% | Population Membrane Permeable-Phenotype (%) [3]: 0% | Population Mitochondria Different-Phenotype (%) [3]: 59% | Population Mitotic Cells (%) [3]: 62% | Population Normal (%) [3]: 95% | Population Pyknosed Nuclei (%) [3]: 17% | Population Tubulin-Different-Phenotype (%) [3]: 43% | Total Cell Count [3]: 421 | Population Apoptotic (%) [4]: 56% | Population Fragmented Nuclei (%) [4]: 10% | Population Healthy Nuclei (%) [4]: 72% | Population Hoechst High Intensity Objects (%) [4]: 10% | Population Mitochondria Different-Phenotype (%) [4]: 75% | Population Mitotic Cells (%) [4]: 43% | Population Normal (%) [4]: 89% | Population Tubulin-Different-Phenotype (%) [4]: 35% | Total Cell Count [4]: 261 | Population Apoptotic (%) [5]: 20% | Population Fragmented Nuclei (%) [5]: 11% | Population Healthy Nuclei (%) [5]: 78% | Population Hoechst High Intensity Objects (%) [5]: 5% | Population Membrane Permeable-Phenotype (%) [5]: 1% | Population Mitochondria Different-Phenotype (%) [5]: 18% | Population Mitotic Cells (%) [5]: 79% | Population Normal (%) [5]: 94% | Population Pyknosed Nuclei (%) [5]: 10% | Population Tubulin-Different-Phenotype (%) [5]: 14% | Total Cell Count [5]: 590 | Population Apoptotic (%) [6]: 28% | Population Fragmented Nuclei (%) [6]: 8% | Population Healthy Nuclei (%) [6]: 84% | Population Hoechst High Intensity Objects (%) [6]: 4% | Population Membrane Permeable-Phenotype (%) [6]: 0% | Population Mitochondria Different-Phenotype (%) [6]: 39% | Population Mitotic Cells (%) [6]: 71% | Population Normal (%) [6]: 95% | Population Pyknosed Nuclei (%) [6]: 6% | Population Tubulin-Different-Phenotype (%) [6]: 10% | Total Cell Count [6]: 546 | Population Apoptotic (%) [7]: 28% | Population Fragmented Nuclei (%) [7]: 8% | Population Healthy Nuclei (%) [7]: 77% | Population Hoechst High Intensity Objects (%) [7]: 4% | Population Membrane Permeable-Phenotype (%) [7]: 0% | Population Mitochondria Different-Phenotype (%) [7]: 48% | Population Mitotic Cells (%) [7]: 71% | Population Normal (%) [7]: 95% | Population Pyknosed Nuclei (%) [7]: 13% | Population Tubulin-Different-Phenotype (%) [7]: 32% | Total Cell Count [7]: 531 | Population Apoptotic (%) [8]: 50% | Population Fragmented Nuclei (%) [8]: 13% | Population Healthy Nuclei (%) [8]: 73% | Population Hoechst High Intensity Objects (%) [8]: 9% | Population Mitochondria Different-Phenotype (%) [8]: 51% | Population Mitotic Cells (%) [8]: 50% | Population Normal (%) [8]: 90% | Population Pyknosed Nuclei (%) [8]: 12% | Population Tubulin-Different-Phenotype (%) [8]: 25% | Total Cell Count [8]: 341 | Population Apoptotic (%) [9]: 24% | Population Fragmented Nuclei (%) [9]: 15% | Population Healthy Nuclei (%) [9]: 76% | Population Hoechst High Intensity Objects (%) [9]: 2% | Population Membrane Permeable-Phenotype (%) [9]: 1% | Population Mitochondria Different-Phenotype (%) [9]: 16% | Population Mitotic Cells (%) [9]: 75% | Population Normal (%) [9]: 97% | Population Pyknosed Nuclei (%) [9]: 7% | Population Tubulin-Different-Phenotype (%) [9]: 11% | Total Cell Count [9]: 1001 | Population Apoptotic (%) [10]: 21% | Population Fragmented Nuclei (%) [10]: 11% | Population Healthy Nuclei (%) [10]: 81% | Population Hoechst High Intensity Objects (%) [10]: 1% | Population Membrane Permeable-Phenotype (%) [10]: 0% | Population Mitochondria Different-Phenotype (%) [10]: 15% | Population Mitotic Cells (%) [10]: 78% | Population Normal (%) [10]: 98% | Population Pyknosed Nuclei (%) [10]: 6% | Population Tubulin-Different-Phenotype (%) [10]: 9% | Total Cell Count [10]: 832 | Population Apoptotic (%) [11]: 20% | Population Fragmented Nuclei (%) [11]: 16% | Population Healthy Nuclei (%) [11]: 77% | Population Hoechst High Intensity Objects (%) [11]: 1% | Population Membrane Permeable-Phenotype (%) [11]: 1% | Population Mitochondria Different-Phenotype (%) [11]: 32% | Population Mitotic Cells (%) [11]: 79% | Population Normal (%) [11]: 98% | Population Pyknosed Nuclei (%) [11]: 6% | Population Tubulin-Different-Phenotype (%) [11]: 16% | Total Cell Count [11]: 772 | Population Apoptotic (%) [12]: 35% | Population Healthy Nuclei (%) [12]: 75% | Population Hoechst High Intensity Objects (%) [12]: 3% | Population Membrane Permeable-Phenotype (%) [12]: 0% | Population Mitochondria Different-Phenotype (%) [12]: 31% | Population Mitotic Cells (%) [12]: 64% | Population Normal (%) [12]: 96% | Population Pyknosed Nuclei (%) [12]: 7% | Population Tubulin-Different-Phenotype (%) [12]: 15% | Total Cell Count [12]: 528

CN1CCC(C(=O)c2cccc(NC(=O)c3c(F)cc(F)cc3F)n2)CC1
Population Apoptotic (%) [1]: 32% | Population Fragmented Nuclei (%) [1]: 5% | Population Healthy Nuclei (%) [1]: 82% | Population Hoechst High Intensity Objects (%) [1]: 8% | Population Membrane Permeable-Phenotype (%) [1]: 0% | Population Mitochondria Different-Phenotype (%) [1]: 51% | Population Mitotic Cells (%) [1]: 67% | Population Normal (%) [1]: 91% | Population Pyknosed Nuclei (%) [1]: 11% | Population Tubulin-Different-Phenotype (%) [1]: 31% | Total Cell Count [1]: 396 | Population Apoptotic (%) [2]: 52% | Population Hoechst High Intensity Objects (%) [2]: 7% | Population Mitochondria Different-Phenotype (%) [2]: 59% | Population Mitotic Cells (%) [2]: 47% | Population Normal (%) [2]: 92% | Population Pyknosed Nuclei (%) [2]: 12% | Population Tubulin-Different-Phenotype (%) [2]: 20% | Total Cell Count [2]: 352 | Population Apoptotic (%) [3]: 52% | Population Fragmented Nuclei (%) [3]: 6% | Population Healthy Nuclei (%) [3]: 80% | Population Hoechst High Intensity Objects (%) [3]: 8% | Population Membrane Permeable-Phenotype (%) [3]: 1% | Population Mitochondria Different-Phenotype (%) [3]: 55% | Population Mitotic Cells (%) [3]: 47% | Population Normal (%) [3]: 91% | Population Pyknosed Nuclei (%) [3]: 12% | Population Tubulin-Different-Phenotype (%) [3]: 50% | Total Cell Count [3]: 445 | Population Apoptotic (%) [4]: 53% | Population Hoechst High Intensity Objects (%) [4]: 10% | Population Membrane Permeable-Phenotype (%) [4]: 0% | Population Mitochondria Different-Phenotype (%) [4]: 77% | Population Mitotic Cells (%) [4]: 46% | Population Normal (%) [4]: 89% | Population Pyknosed Nuclei (%) [4]: 13% | Total Cell Count [4]: 401 | Population Apoptotic (%) [5]: 26% | Population Fragmented Nuclei (%) [5]: 11% | Population Healthy Nuclei (%) [5]: 74% | Population Hoechst High Intensity Objects (%) [5]: 4% | Population Membrane Permeable-Phenotype (%) [5]: 0% | Population Mitochondria Different-Phenotype (%) [5]: 30% | Population Mitotic Cells (%) [5]: 73% | Population Normal (%) [5]: 95% | Population Pyknosed Nuclei (%) [5]: 13% | Population Tubulin-Different-Phenotype (%) [5]: 20% | Total Cell Count [5]: 504 | Population Apoptotic (%) [6]: 42% | Population Fragmented Nuclei (%) [6]: 8% | Population Healthy Nuclei (%) [6]: 83% | Population Hoechst High Intensity Objects (%) [6]: 3% | Population Mitochondria Different-Phenotype (%) [6]: 39% | Population Mitotic Cells (%) [6]: 57% | Population Normal (%) [6]: 96% | Population Pyknosed Nuclei (%) [6]: 7% | Population Tubulin-Different-Phenotype (%) [6]: 17% | Total Cell Count [6]: 478 | Population Apoptotic (%) [7]: 25% | Population Fragmented Nuclei (%) [7]: 10% | Population Healthy Nuclei (%) [7]: 76% | Population Hoechst High Intensity Objects (%) [7]: 6% | Population Membrane Permeable-Phenotype (%) [7]: 0% | Population Mitochondria Different-Phenotype (%) [7]: 48% | Population Mitotic Cells (%) [7]: 75% | Population Normal (%) [7]: 93% | Population Pyknosed Nuclei (%) [7]: 13% | Population Tubulin-Different-Phenotype (%) [7]: 41% | Total Cell Count [7]: 583 | Population Apoptotic (%) [8]: 52% | Population Fragmented Nuclei (%) [8]: 8% | Population Healthy Nuclei (%) [8]: 81% | Population Hoechst High Intensity Objects (%) [8]: 8% | Population Mitochondria Different-Phenotype (%) [8]: 64% | Population Mitotic Cells (%) [8]: 47% | Population Normal (%) [8]: 91% | Population Pyknosed Nuclei (%) [8]: 9% | Population Tubulin-Different-Phenotype (%) [8]: 34% | Total Cell Count [8]: 467 | Population Apoptotic (%) [9]: 22% | Population Fragmented Nuclei (%) [9]: 11% | Population Healthy Nuclei (%) [9]: 80% | Population Hoechst High Intensity Objects (%) [9]: 3% | Population Membrane Permeable-Phenotype (%) [9]: 1% | Population Mitochondria Different-Phenotype (%) [9]: 19% | Population Mitotic Cells (%) [9]: 77% | Population Normal (%) [9]: 96% | Population Pyknosed Nuclei (%) [9]: 7% | Population Tubulin-Different-Phenotype (%) [9]: 12% | Total Cell Count [9]: 884 | Population Apoptotic (%) [10]: 34% | Population Fragmented Nuclei (%) [10]: 9% | Population Healthy Nuclei (%) [10]: 84% | Population Mitochondria Different-Phenotype (%) [10]: 24% | Population Mitotic Cells (%) [10]: 65% | Population Pyknosed Nuclei (%) [10]: 5% | Population Tubulin-Different-Phenotype (%) [10]: 10% | Total Cell Count [10]: 692 | Population Apoptotic (%) [11]: 30% | Population Fragmented Nuclei (%) [11]: 13% | Population Healthy Nuclei (%) [11]: 79% | Population Hoechst High Intensity Objects (%) [11]: 4% | Population Membrane Permeable-Phenotype (%) [11]: 0% | Population Mitochondria Different-Phenotype (%) [11]: 35% | Population Mitotic Cells (%) [11]: 69% | Population Normal (%) [11]: 95% | Population Pyknosed Nuclei (%) [11]: 7% | Population Tubulin-Different-Phenotype (%) [11]: 23% | Total Cell Count [11]: 803 | Population Apoptotic (%) [12]: 28% | Population Fragmented Nuclei (%) [12]: 10% | Population Healthy Nuclei (%) [12]: 81% | Population Hoechst High Intensity Objects (%) [12]: 7% | Population Mitochondria Different-Phenotype (%) [12]: 42% | Population Mitotic Cells (%) [12]: 71% | Population Normal (%) [12]: 92% | Population Tubulin-Different-Phenotype (%) [12]: 25% | Total Cell Count [12]: 671
